Screens from PubChem BioAssay.
PRMT1 FP inh = PRMT1 (human) inhibition, primary screen | 1.3% of 370,000 active | recombinant PRMT1, activity-based probe fluorescence polarization | Q99873 | inhibition, % at 2.79 µM;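 active = inhibition above about 21% made by adding two undisclosed values, limit read from the data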
TDP2 inh = blocks human TDP2 phosphodiesterase activity; O95551; recombinant TDP2, T5PNP hydrolysis, p-nitrophenol absorbance 415 nm; inhibition, % at 12.8 µM; 0.34% of 370,000 active; AID 720702;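 active = inhibition above the mean of all tested compounds plus 3 SD, set per campaign, cut at about 25% in these data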;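 note: 0% = DMSO with enzyme and 100% = buffer with substrate but no TDP2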
Target sequence (O95551 whole entry, looked up): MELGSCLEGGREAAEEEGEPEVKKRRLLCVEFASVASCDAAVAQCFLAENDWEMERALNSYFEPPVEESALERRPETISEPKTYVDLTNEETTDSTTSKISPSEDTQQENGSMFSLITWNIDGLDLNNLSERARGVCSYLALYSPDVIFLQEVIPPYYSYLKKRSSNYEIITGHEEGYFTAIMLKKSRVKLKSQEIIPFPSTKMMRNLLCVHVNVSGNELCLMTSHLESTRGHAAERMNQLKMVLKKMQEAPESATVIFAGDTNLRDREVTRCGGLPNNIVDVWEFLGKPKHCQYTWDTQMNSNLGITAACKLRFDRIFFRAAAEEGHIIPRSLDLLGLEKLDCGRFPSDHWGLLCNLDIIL
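Material: recombinant human TDP2; quantity: TDP2 enzyme at 120 nM final; medium: Tris-HCl pH 7.5 with MgCl2; compound: single concentration, 12.8 µM nominal, with 1% DMSO; incubation: 2 h enzyme incubation at 37 °C; signal: epi absorbance; measure: percent inhibition; benchmarks: high control without enzyme, low control DMSO plus TDP2; repeats: singlicate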
PAD4 FP inh = PAD4 (human) enzyme inhibition; Q9UM07; recombinant PAD4, RCA probe fluorescence polarization; inhibition, % at 6.36 µM; 0.41% of 330,000 active; AID 485272;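 active = percent inhibition above a cutoff equal to the mean of all tested compounds plus 3 SD, cut at about 15% in these data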;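 note: 0% = PAD4 with RCA probe and DMSO and 100% = probe without PAD4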
GSTO1 counter = counter-screen for RBBP9 inhibitors: inhibitors of human GSTO1. inhibition, % at 5.96 µM. P78417. recombinant GSTO1, activity-based probe fluorescence polarization. 1.1% of 300,000 active;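 active = inhibition above the campaign mean inhibition plus 3 SD, cut at about 35% in these data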;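 note: 0% = GSTO1-1 with DMSO and 100% = wells lacking GSTO1-1 enzyme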
CTSL1 counter = cathepsin L1 inhibition, PFM18AAP counter-screen | recombinant F. hepatica cathepsin L1, Z-Leu-Arg-MCA fluorescence | inhibition, % at 5.96 µM | AID 1906 | 0.49% of 300,000 active;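 active = inhibition above the mean of all tested compounds plus 3 SD, set per screening campaign, cut at about 17% in these data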;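 note: 0% = plate median of test compound wells and 100% = 1 µM Z-Phe-Ala-diazomethylketone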
GSTO1 confirm = confirmation of human GSTO1 inhibitors | shares compounds with GSTO1 counter | recombinant GSTO1, probe fluorescence polarization | inhibition, % at 5.96 µM | 54% of 2,400 active | AID 2176;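 active = inhibition above the primary screen's cutoff, its mean inhibition plus 3 SD, cut at about 35% in these data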;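 note: loss of polarization as inhibitors block binding of rhodamine sulfonate ester activity probe; 0% = GSTO1 with DMSO and 100% = wells lacking GSTO1 enzyme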
PAD4 FP conf = PAD4 (human) inhibition, confirmed. shares compounds with PAD4 FP inh. recombinant PAD4, RCA probe fluorescence polarization. inhibition, % at 6.36 µM. 28% of 1,200 active. AID 488796;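 active = mean inhibition across replicates above the hit cutoff set by the earlier primary screen, cut at about 15% in these data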;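 note: inhibitors block active-site labeling by the probe so polarization falls; 0% = PAD4 with probe and DMSO and 100% = probe without PAD4 enzyme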
TDP2 inh conf = confirmation of human TDP2 inhibitors; shares compounds with TDP2 inh; recombinant human TDP2, absorbance read-out; inhibition, % at 12.8 µM; 22% of 1,100 active; AID 743263; in the data active = inhibition above about 25%;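 note: 0% = vehicle with enzyme and 100% = no enzyme buffer only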
Starred values were filed as active, the others as inactive. Rows were chosen to be rich in hits. Some 2.5% of all compounds tested hit in one or more screens of this group.

CCN(CC)c1ccc2cc(-c3nnc(-c4ccccc4)o3)c(=O)oc2c1 was read as PRMT1 FP inh 10, TDP2 inh -4, PAD4 FP inh -3, GSTO1 counter 2 and CTSL1 counter 3.
Screening Cc1cccc(C(=O)NC2C(=O)NNC2c2ccc(Cl)cc2)c1 (stereo unspecified) returned PRMT1 FP inh -3, TDP2 inh 30*, PAD4 FP inh -2, GSTO1 counter 44*, CTSL1 counter -1, GSTO1 confirm 5 and TDP2 inh conf 10.
`COCC(=O)N1CCC(C(=O)NCC2COc3ccccc3O2)CC1` (stereo unspecified) gave PRMT1 FP inh 3 and TDP2 inh -5.
For O=c1c(O)cccc2cc(O)c(O)c(O)c12 the results were PRMT1 FP inh 43*, TDP2 inh 28*, PAD4 FP inh -7, GSTO1 counter 51*, CTSL1 counter 4, GSTO1 confirm 72* and TDP2 inh conf 17.
Screening COc1ccc(CC2=CC(=O)c3ccccc3C2=O)cc1 returned PRMT1 FP inh 79*, TDP2 inh 53*, PAD4 FP inh -10, GSTO1 counter 67*, CTSL1 counter 14, GSTO1 confirm 15 and TDP2 inh conf 17.
Screening O=C1C(N2CCOCC2)=C(n2nnc3ccccc32)C(=O)c2ccccc21 returned PRMT1 FP inh 7, TDP2 inh 50*, PAD4 FP inh 23*, GSTO1 counter 77*, CTSL1 counter 81*, GSTO1 confirm 84*, PAD4 FP conf 15* and TDP2 inh conf 64*.
For CC1=CC(=O)C=C(C)C1=NOS(=O)(=O)c1ccccc1 the results were PRMT1 FP inh 11 and TDP2 inh -1.
Screening O=C(Nc1ccccc1)c1ccc(C(=O)Nc2ccccc2)nc1 returned PRMT1 FP inh -3, TDP2 inh -4, PAD4 FP inh -2, GSTO1 counter 1 and CTSL1 counter 0.
COc1ccc(C(c2c(C)[nH]n(-c3ccccc3)c2=O)c2c(C)[nH]n(-c3ccccc3)c2=O)cc1OC was read as PRMT1 FP inh 3, TDP2 inh 88*, PAD4 FP inh 69*, GSTO1 counter 69*, CTSL1 counter -3, GSTO1 confirm 22, PAD4 FP conf 0 and TDP2 inh conf 39*.
COC(=O)c1cccc(-c2ccc(C(c3c(C)[nH][nH]c3=O)c3c(C)[nH][nH]c3=O)o2)c1 was read as PRMT1 FP inh 29*, TDP2 inh 57*, PAD4 FP inh 8, GSTO1 counter 59*, CTSL1 counter 0, GSTO1 confirm 54* and TDP2 inh conf 32*.
O=C1C(Nc2cccc(O)c2)=C(N2CCCCC2)C(=O)c2ccccc21 was read as PRMT1 FP inh 16, TDP2 inh 51*, PAD4 FP inh 18*, GSTO1 counter 79*, CTSL1 counter 86*, GSTO1 confirm 63*, PAD4 FP conf 13 and TDP2 inh conf 52*.
`COc1cc(/C=C2/C(=O)N(c3ccc([N+](=O)[O-])cc3)N=C2N2CCOCC2)ccc1O` gave PRMT1 FP inh 6, TDP2 inh 67*, PAD4 FP inh 70*, GSTO1 counter 89*, CTSL1 counter 3, GSTO1 confirm 10, PAD4 FP conf 2 and TDP2 inh conf 32*.
`O=C(N=Nc1c(O)[nH]c2ccc([N+](=O)[O-])cc12)c1ccccc1[N+](=O)[O-]` gave PRMT1 FP inh 0, TDP2 inh 35*, PAD4 FP inh -17, GSTO1 counter 43*, CTSL1 counter 7, GSTO1 confirm 46* and TDP2 inh conf 23.
Screening COc1ccc(-c2cc(=O)[nH][nH]2)cc1OC returned PRMT1 FP inh 14, TDP2 inh 87*, PAD4 FP inh 65*, GSTO1 counter 66*, CTSL1 counter 5, GSTO1 confirm 3, PAD4 FP conf -7 and TDP2 inh conf 17.
